From article PMC9463105 (Chemmedchem, 2022)

What was measured:
HCMV pUL89‐C = target: T1, HCMV pUL89‐C (Human cytomegalovirus, UniProt P16732); assay: In vitro pUL89‐C endonuclease assay; format: biochemical; conditions: for inhibition at 10 µM: read-out: Nuclease inhibition % at 10 μM; for IC50: IC50, dose response, duplicate
T1 sequence (P16732 418-674 limits assumed): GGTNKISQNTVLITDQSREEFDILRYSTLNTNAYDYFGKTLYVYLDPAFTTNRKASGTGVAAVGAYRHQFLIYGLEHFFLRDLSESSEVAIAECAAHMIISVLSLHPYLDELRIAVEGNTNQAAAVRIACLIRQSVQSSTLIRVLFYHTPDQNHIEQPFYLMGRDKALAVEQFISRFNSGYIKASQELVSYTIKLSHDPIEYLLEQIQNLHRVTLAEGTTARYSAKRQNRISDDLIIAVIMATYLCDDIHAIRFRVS

Cell viability assay = format: cell-based; conditions: human, HFF cells; for viability at 7 days, 10 µM: Cell‐based assays [at 10 μM] Cell viability %, triplicate, mean
pUL89‐C = target: T2, pUL89‐C (Human cytomegalovirus, UniProt P16732); assay: pUL89‐C thermal shift assay; format: binding, Human cytomegalovirus (HCMV); conditions: 20 μM compound, compared to DMSO control
T2 sequence (P16732 418-674 limits assumed): T1 sequence (P16732 418-674 limits assumed)
In short: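 pUL89-C was expressed in E. coli and Ni-purified via a C-terminal His tag. Test compound (20 μM) was incubated with 4 μg of this protein in 5 mM MnCl2, 30 mM Tris pH 8, 50 mM NaCl for 25 min at room temperature, with 1% DMSO final. Sypro Orange was the dye. ΔTm is the mean derivative Tm vs DMSO vehicle, triplicates, with at least two independent determinations.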

HCMV ADCREGFP virus = assay: HCMV replication assay; format: cell-based, Human cytomegalovirus (HCMV); conditions: HFF cells, triplicate, mean

SMILES	inhibition at 10 µM (HCMV pUL89‐C)	viability at 7 days, 10 µM (Cell viability assay)	ΔTm (thermal shift) (pUL89‐C)	CC50 at 7 days (Cell viability assay)	IC50 (HCMV pUL89‐C)	Cell‐based assays [at 10 μM] Inhibition % (HCMV ADCREGFP virus)
O=C(NCc1ccc(F)cc1)c1nc(-c2cccc(Cl)c2)c2cccnc2c1O [Compound 16e]	8.2 ± 1.9%	≤ 70%				
O=C(NCc1ccc(F)cc1)c1nc(-c2ccccc2F)c2cccnc2c1O [Compound 16d]	17 ± 8.7%	≤ 70%				
Cc1ccc(CNC(=O)c2nc(-c3ccccc3)c3cccnc3c2O)cc1 [Compound 16a]	71 ± 2.4%	99 ± 2.6%	> 0	> 100 µM		
O=C(NCc1ccc(F)cc1)c1nc(Cl)c2cccnc2c1O [Compound 15a]	49 ± 4.7%	97 ± 2.3%	> 0	60 ± 2.4 µM	4.3 ± 1.2 µM	
O=C(NCc1ccc(F)c(Cl)c1)c1nc(Cl)c2cccnc2c1O [Compound 15c]	15 ± 2%	100 ± 5.7%				
COCCNC(=O)c1nc(Cl)c2cccnc2c1O [Compound 15f]	51 ± 14%	96 ± 2.1%			5.7 ± 0.39 µM	insignificant
Nc1nc(O)c2ncn(COC(CO)CO)c2n1 [Compound 1, ganciclovir, reference compound]				> 50 µM		
O=C(O)c1nc(-c2ccc(C(F)(F)F)cc2)c2cccnc2c1O [Compound 14]	19 ± 0.1%	97 ± 0.9%				
O=C(NCc1ccc(Cl)c(Cl)c1)c1nc(Cl)c2cccnc2c1O [Compound 15b]	33 ± 5.3%	95 ± 1%		> 50 µM	13 ± 3.8 µM	
COc1cccc(-c2nc(C(=O)NCc3ccc(C)cc3)c(O)c3ncccc23)c1 [Compound 16b]	52 ± 3.6%	76 ± 1.7%		> 60 µM	24 ± 5.4 µM	
Cc1ccc(CNC(=O)c2nc(Cl)c3cccnc3c2O)cc1 [Compound 15d]	66 ± 13%	96 ± 1.5%	> 0	> 50 µM		
COC(=O)c1nc(Cl)c2cccnc2c1O [Compound 13]	16 ± 2.5%	96 ± 1%				
